TAAR1 ag: human TAAR1 agonism | 0.99% of 360,000 active | AID 624467 | activation, % at 3 µM | Q96RJ0 | CHO RD-HGA16 TAAR1, Fluo-8 calcium fluorescence; vehicle wells 0%, saturating PEA agonist 100%;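 active = activation above the mean activation of all test compounds in the run plus 3 SD, cut at about 38% in these data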
Target sequence (Q96RJ0 whole entry, looked up): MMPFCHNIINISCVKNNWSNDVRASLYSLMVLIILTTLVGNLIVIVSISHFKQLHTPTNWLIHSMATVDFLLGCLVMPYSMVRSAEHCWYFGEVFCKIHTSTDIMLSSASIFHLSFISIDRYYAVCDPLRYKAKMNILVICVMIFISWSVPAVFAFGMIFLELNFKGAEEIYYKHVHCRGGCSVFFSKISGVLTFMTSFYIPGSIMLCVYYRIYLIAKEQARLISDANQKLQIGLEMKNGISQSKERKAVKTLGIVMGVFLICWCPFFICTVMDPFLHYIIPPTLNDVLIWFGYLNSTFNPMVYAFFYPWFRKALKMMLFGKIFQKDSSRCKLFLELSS
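Assay system – CHO-derived RD-HGA16 cells with stable Gα16 and human TAAR1 · Compound dosing – one-point dosing at 3 µM (nominal) · Incubation – 17-24 h seeding, 75 min 37 °C dye, 30 min RT · Measured by – kinetic Fluo-8 calcium fluorescence · Control set – DMSO vehicle as 0%, PEA at EC100 as 100% · Repeats – single well for each compound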
V1R ag counter: counter-screen for oxytocin receptor agonists: human V1a receptor agonists. P37288. CHO-V1R cells, Fluo-8 calcium fluorescence, agonist mode; 0% DMSO, 100% 3 nM vasopressin. activation, % at 3 µM. 0.25% of 320,000 active;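 active = activation above the mean activation of all tested compounds plus 3 SD, per screening run, cut at about 20% in these data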;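 note: signal is peak over basal fluorescence ratio across a 100 second FLIPR read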
Target sequence (P37288 whole entry, looked up): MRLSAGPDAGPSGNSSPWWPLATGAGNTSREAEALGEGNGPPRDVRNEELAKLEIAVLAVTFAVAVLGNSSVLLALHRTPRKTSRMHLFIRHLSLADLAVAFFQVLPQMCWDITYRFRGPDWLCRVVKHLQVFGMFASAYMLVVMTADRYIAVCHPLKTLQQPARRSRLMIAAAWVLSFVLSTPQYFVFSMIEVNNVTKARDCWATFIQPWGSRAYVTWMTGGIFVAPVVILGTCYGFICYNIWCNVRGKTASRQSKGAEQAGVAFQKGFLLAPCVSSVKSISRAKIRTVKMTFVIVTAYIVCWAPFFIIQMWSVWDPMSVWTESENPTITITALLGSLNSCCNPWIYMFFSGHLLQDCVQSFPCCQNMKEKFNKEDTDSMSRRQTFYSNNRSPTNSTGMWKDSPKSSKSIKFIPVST
TAAR1 antag: antagonists of human TAAR1 | inhibition, % at 3 µM | 1.5% of 360,000 active | Q96RJ0 | CHO RD-HGA16 TAAR1, Fluo-8 calcium fluorescence, antagonist;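 active = inhibition above a per-plate cutoff, the mean inhibition of test compounds on that plate plus 3 SD, cut at about 49% in these data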
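Test system – hTAAR1-expressing CHO RD-HGA16 cells, Gα16-coupled · Also added – β-PEA at EC80 concentration, post-compound challenge · Compound – 3 µM, single point · Incubation – dye loading 75 min at 37 °C, then 30 min room temperature · Measured by – Fluo-8 intracellular calcium dye fluorescence, real-time kinetic reads · Benchmarks – vehicle and agonist controls · Replicates – singlicate, one well per test compound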
OXTR agonist: agonists of human oxytocin receptor; CHO-OTR cells, Fluo-8 calcium fluorescence; normalized: DMSO 0%, oxytocin 100%; activation, % at 3 µM; 0.32% of 320,000 active;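 active = activation above the mean of all tested compounds plus 3 SD, cutoff set per screening run, cut at about 20% in these data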;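 note: peak over basal fluorescence ratio from a 100 s FLIPR kinetic read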
OXTR potentiate: human OXTR potentiation. activation, % at 3 µM. P30559. AID 2445. 0.061% of 320,000 active. CHO-OTR cells, Fluo-8 calcium fluorescence, potentiator mode; 0% = oxytocin EC15, 100% = EC100;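 active = activation above that plate's cutoff, the mean activation of tested compounds plus 3 SD, cut at about 6.6% in these data, passing the limit was not always enough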
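Assay system: CHO-OTR cells, human receptor / Also added: oxytocin at about EC15, sub-maximal agonist stimulus / Dosing: single dose, 3.0 µM nominal final compound concentration / Incubation: 6 min pre-incubation, 100 s read / Technique: Fluo-8 calcium dye fluorescence / Read-out: % activation vs EC15 and EC100 oxytocin / Benchmarks: EC15 oxytocin low, 75 nM oxytocin high / Replicates: singlicate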
OXTR pot confirm: human OXTR potentiation, confirmation. shares compounds with OXTR potentiate. CHO-OTR cells, Fluo-8 calcium fluorescence; scaled from low-dose to maximal oxytocin. activation, % at 3 µM. 180 tested, under 10 active. AID 434985;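 active = mean percent activation over triplicates above a cutoff set from solvent-only control plates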;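 note: compounds tested in the presence of an EC15 dose of oxytocin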
V1aR agonist cf: confirmation of human vasopressin V1a receptor agonists; activation, % at 3 µM; 20% of 180 active; CHO-V1R cells, Fluo-8 calcium fluorescence, agonist; shares compounds with V1R ag counter;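 active = average activation exceeds primary screen hit cutoff, cut at about 21% in these data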;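 note: peak over basal fluorescence ratio during a 100 s FLIPR read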
OXTR counter: activates oxytocin receptor in V1a agonist counter-screen. activation, % at 3 µM. shares compounds with V1R ag counter. 10% of 180 active. CHO-OTR cells, Fluo-8 calcium fluorescence;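 active = mean activation over three repeats above the cutoff from the earlier oxytocin receptor agonist screen, cut at about 20% in these data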;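 note: peak over minimum fluorescence ratio within a 100 second FLIPR read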
TAAR1 ag confirm: confirmation of human TAAR1 agonists; activation, % at 3 µM; 82% of 2,400 active; shares compounds with TAAR1 ag; CHO RD-HGA16 TAAR1, Fluo-8 calcium fluorescence; scaled: DMSO 0%, maximal phenethylamine 100%;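 active = activation above a cutoff set at the run's mean compound activation plus 3 SD, cut at about 39% in these data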
Ga16 ag counter: nonselective agonism, TAAR1 counter-screen; CHO-Ga16 parental, Fluo-8 calcium fluorescence; normalized to maximal ATP response, DMSO zero; shares compounds with TAAR1 ag; activation, % at 3 µM; AID 651787; 50% of 2,400 active;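 active = activation above the run cutoff, the mean activation over all tested wells plus 3 SD, cut at about 12% in these data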
TAAR1 desensitize: counter-screen for human TAAR1 agonists: agonists that desensitize TAAR1; shares compounds with TAAR1 ag; CHO RD-HGA16 hTAAR1, Fluo-8 calcium, beta-PEA response inhibition; inhibition, % at 3 µM; 46% of 2,400 active;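 active = inhibition above the run cutoff, the mean inhibition of all test compounds plus 3 SD, cut at about 49% in these data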;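 note: beta-PEA stimulus applied at its EC80; loss of beta-PEA calcium signal after compound pretreatment read as receptor desensitization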
Ga16 nonsel ant: nonselective Ga16 antagonism, counter-screen; shares compounds with TAAR1 ag; CHO-Ga16 ATP-induced calcium, Fluo-8 fluorescence; inhibition, % at 3 µM; 39% of 2,400 active;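 active = inhibition above the plate's mean compound inhibition plus 3 SD, computed per plate, cut at about 22% in these data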
Numbers stand for hits; - = inactive; . = not tested or not shown. Most compounds without a hit are left out; they make up all but 2.3% or so of the library.

SMILES	TAAR1 ag	V1R ag counter	TAAR1 antag	OXTR agonist	OXTR potentiate	V1aR agonist cf	OXTR counter	others
CCN(C(=O)COC(=O)c1ccc(Cl)c(S(=O)(=O)N2CCCCC2)c1)C1CCS(=O)(=O)C1 (stereo not drawn)	-	-	-	-	-	.	.
COC(=O)C1=NN(C(=O)c2ccc(C)cc2)C(O)(c2ccc(Cl)cc2)C1 (stereo not drawn)	.	32.9	.	-	-	-	-
C=CCNc1ncnc2c1ncn2[C@H]1CN(CCOC)C[C@@H](CO)O1	-	.	-	.	.	.	.
OC(COc1ccc(F)cc1Cl)CN1CCC(Cc2ccccc2)CC1 (stereo not drawn)	-	22.1	-	-	-	-	-
Cc1ccc(CC(C)(O)CC(C)(O)Cc2ccc(C)cc2)cc1 (stereo not drawn)	-	.	-	.	.	.	.
CCSc1nc(O)cc(=O)n1CC	-	25.1	-	-	-	-	-
CC[C@]12c3[nH]c4cc(CCC(=O)N(C)C)ccc4c3CCN1C(=O)[C@@H](CC(=O)NCCc1ccccn1)C[C@@H]2C(=O)N1CCN(C(=O)C2CC2)CC1	-	.	-	.	.	.	.
O=C(NNC(=O)c1ccc(-c2ccccc2)cc1)c1ccccc1	-	-	-	-	12	.	.	OXTR pot confirm=-
C=CCn1cc(CN2CCC(C(=O)Nc3cccc(-c4cccc(Cl)c4)c3)CC2)c(C)n1	-	22.5	-	-	-	-	-
CCOC(=O)CNC(=O)C1c2ccccc2Oc2ccccc21	-	-	-	-	-	.	.
OCCNc1nc(Nc2ccccc2)nc(Nc2ccccc2)n1	-	-	-	-	-	.	.
O=C(/C=C/c1ccc([N+](=O)[O-])cc1)NCc1cccnc1	-	-	-	-	-	.	.
ONC(=Nc1ccccc1Cl)c1ccccc1Cl	-	20.5	-	-	-	-	-
NC(=S)NN=Cc1c[nH]c2nccnc12	-	.	-	.	.	.	.
CCOC(=O)c1c(C)[nH]c(C)c1C(=O)CSc1nc2ccccc2n1CCOC	-	-	-	-	-	.	.
c1cc2c(cc1CNc1ccc(N3CCOCC3)cc1)OCO2	-	-	-	-	-	.	.
O=C(NNC(=S)NC(=O)c1ccco1)c1ccc(F)cc1	-	29.0	-	-	-	-	-
COC(=O)[C@H](Cc1c[nH]c2ccccc12)NC(=O)Cc1c[nH]c2ccccc12	-	21.5	-	-	-	-	-
Cc1ccc(C)c(Nc2c([N+](=O)[O-])ccc3nonc23)c1	71.5	22.2	-	-	-	-	-	TAAR1 ag confirm=66.3;Ga16 ag counter=39.7;TAAR1 desensitize=-;Ga16 nonsel ant=-
CS(=O)(=O)c1ccc(Cl)c(NC(=O)COC(=O)CCc2c[nH]c3ccccc23)c1	-	27.7	-	-	-	-	-
O=C(NCCN1C(=O)S/C(=C/c2cccnc2)C1=O)c1cccs1	-	-	-	-	-	.	.
Cc1ccc(S(=O)(=O)NCC(=O)N/N=C/c2ccc(Cl)cc2)cc1	-	21.9	-	-	-	-	-
Cc1nnc(-c2ccccc2)c(=O)n1/N=C/c1c(O)ccc2ccccc12	-	25.0	-	-	-	23.8	21.6
C=CCn1cc(CN2CCC(C(=O)Nc3cccc(-c4cccc(F)c4)c3)CC2)c(C)n1	-	-	-	-	-	.	.
Oc1ccc(Br)cc1C=Nc1ccc2c3c(cccc13)CC2	-	23.9	-	-	-	-	-
SMILES	TAAR1 ag	V1R ag counter	TAAR1 antag	OXTR agonist	OXTR potentiate	V1aR agonist cf	OXTR counter	others
CCCNS(=O)(=O)c1ccc(Oc2ncc(C(F)(F)F)cc2Cl)cc1	53	23	-	-	-	-	-	TAAR1 ag confirm=40;Ga16 ag counter=23;TAAR1 desensitize=-;Ga16 nonsel ant=-
Oc1ccc(CCc2ccccn2)cc1	-	.	-	.	.	.	.
CC(Cc1ccccc1)NC(=O)C1CCCNC1=O (stereo not drawn)	-	-	-	-	-	.	.
CC(C)C[C@H](NC(=O)c1[nH]cnc1C(=O)Nc1ccc(CNC(=O)OC(C)(C)C)cc1)C(=O)OC(C)(C)C	-	-	-	-	-	.	.
CCOc1ccc(NC2=NCC(=O)N2CCc2ccccc2)cc1	70	20	-	-	-	-	-	TAAR1 ag confirm=81;Ga16 ag counter=42;TAAR1 desensitize=82;Ga16 nonsel ant=52
O=C(COC(=O)C1CCN(c2ccc(C(F)(F)F)cn2)CC1)c1ccccc1	-	-	-	-	-	.	.
O=c1oc2ccccc2cc1-c1nc2c(s1)CCc1ccccc1-2	-	-	-	-	-	.	.
O=C(Nc1cccc(Cl)c1)Nc1ccc2nccnc2c1	47.3	23.1	58.2	-	-	-	-
O=C(c1cc(-c2ccccc2Cl)nc2ccccc12)N1CCC1	-	-	-	-	-	.	.
Cc1ccc(C)c(Cn2nc3c4ccccc4n(Cc4ccccc4)cc-3c2=O)c1	-	.	-	.	.	.	.
CN(CC(=O)Nc1ccc(Cl)cc1)C(=O)CCc1c[nH]c2ccccc12	-	-	-	-	-	.	.
CCSC1=N/C(=C\C=C2/Oc3ccccc3N2CC)C(=O)S1	-	22.6	-	-	-	20.8	-

Assay outcomes (PubChem BioAssay)
